Source: ChEMBL document CHEMBL4014338, “Discovery of Small Molecules as Multi-Toll-like Receptor Agonists with Proinflammatory and Anticancer Activities” (J Med Chem, 2017)

Experiments:
HeLa [1] = assay: Induction of apoptosis in human HeLa cells at 10 to 40 uM after 24 hrs by Annexin V-FITC/propidium iodide staining based flow cytometry (reference value: 10%); assay type: functional
In short: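 HeLa cells seeded at 3 × 10^5/well and attached 24 h, treated 24 h with 10, 20, 30 or 40 μM (DMSO or poly I:C 5 μg/mL as controls). Harvested with EDTA-free trypsin, washed twice in PBS, stained with annexin V-FITC/PI, and analyzed by flow cytometry. Early plus late apoptotic percentages reported as mean ± SD of three experiments.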

[2] = target: T1, Toll-like receptor 3/8/9 (Homo sapiens) (UniProt O15455+Q9NR96+Q9NR97); assay: Agonist activity at TLR3/TLR8/TLR9 in human THP1 cells assessed as increase in TNFalpha production after 24 hrs by ELISA; assay type: cell-based
In short: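 THP-1 cells (1.5 × 10^6/well) in RPMI 1640 with 10% FBS, differentiated with PMA (20 nM) for 2 days, then 24 h in fresh medium; nonadherent cells removed. Compound added at indicated concentrations for 24 h. Supernatant TNF-α measured by ELISA. Reference ligands were poly I:C, R848 and CpG ODN2006.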

HeLa [3] = assay: Cell cycle arrest in human HeLa cells assessed as accumulation at S phase at 10 uM after 24 hrs by propidium iodide staining based flow cytometry (reference value: 31%); assay type: functional
Toll-like receptor 2 = Toll-like receptor 2 (Homo sapiens, UniProt O60603); assay: Agonist activity at human TLR2 expressed in HEK293 cells assessed as induction of NF-kB activation-mediated SEAP production after 24 hrs by HTS assay; assay type: cell-based
In short: (§1)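 Stable HEK293 lines expressing a single hTLR plus a SEAP reporter, grown in DMEM/10% FBS with selective antibiotics. Seeded at 5 × 10^4 cells/well for 24 h at 37 °C, then treated 24 h. Supernatant mixed with QUANTI-Blue, 1 h at 37 °C, OD 620 nm. Cognate agonists: Pam3CSK4 (TLR2), poly I:C (TLR3), LPS (TLR4), FLA-BS (TLR5), R848 (TLR7). EC50 as mean ± SD.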

HeLa [4] = assay: Cell cycle arrest in human HeLa cells assessed as accumulation at G0/G1 phase at 40 uM after 24 hrs by propidium iodide staining based flow cytometry (reference value: 52%); assay type: functional
Toll-like receptor 3 = target: T2, Toll-like receptor 3 (Homo sapiens, UniProt O15455); assay: Agonist activity at human TLR3 expressed in HEK293 cells assessed as induction of NF-kB activation-mediated SEAP production after 24 hrs by HTS assay; assay type: cell-based; in short: as §1
T2 sequence (O15455 whole entry): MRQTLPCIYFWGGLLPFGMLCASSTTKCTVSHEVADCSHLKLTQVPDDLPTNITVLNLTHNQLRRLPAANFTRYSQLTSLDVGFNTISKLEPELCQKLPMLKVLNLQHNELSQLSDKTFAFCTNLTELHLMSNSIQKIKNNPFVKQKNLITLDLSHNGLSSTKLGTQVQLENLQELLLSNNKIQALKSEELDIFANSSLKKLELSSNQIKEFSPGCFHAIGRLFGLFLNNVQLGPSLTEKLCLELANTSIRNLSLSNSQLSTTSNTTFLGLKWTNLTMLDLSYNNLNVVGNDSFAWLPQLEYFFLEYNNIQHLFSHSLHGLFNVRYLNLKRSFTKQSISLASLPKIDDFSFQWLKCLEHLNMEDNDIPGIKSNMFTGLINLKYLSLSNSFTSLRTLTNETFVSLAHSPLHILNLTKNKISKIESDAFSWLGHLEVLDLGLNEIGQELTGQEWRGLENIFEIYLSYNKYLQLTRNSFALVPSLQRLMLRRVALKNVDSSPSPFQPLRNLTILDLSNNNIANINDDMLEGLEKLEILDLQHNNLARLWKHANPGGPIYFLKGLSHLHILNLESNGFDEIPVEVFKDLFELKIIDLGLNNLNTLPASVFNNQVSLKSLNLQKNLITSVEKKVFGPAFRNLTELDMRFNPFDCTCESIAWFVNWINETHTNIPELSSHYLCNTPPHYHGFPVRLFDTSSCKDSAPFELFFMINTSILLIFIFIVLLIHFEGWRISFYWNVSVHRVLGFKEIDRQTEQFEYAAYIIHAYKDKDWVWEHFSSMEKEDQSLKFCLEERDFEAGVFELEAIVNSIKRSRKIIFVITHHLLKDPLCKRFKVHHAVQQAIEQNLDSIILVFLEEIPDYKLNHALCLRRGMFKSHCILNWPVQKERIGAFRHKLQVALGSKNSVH

HeLa [5] = assay: Cell cycle arrest in human HeLa cells assessed as accumulation at G2/M phase at 20 uM after 24 hrs by propidium iodide staining based flow cytometry (reference value: 17%); assay type: functional
[6] = target: T1, Toll-like receptor 3/8/9 (Homo sapiens); assay: Agonist activity at TLR3/TLR8/TLR9 in human THP1 cells assessed as increase in TNFalpha mRNA level after 12 hrs by qRT-PCR method; assay type: cell-based
In short: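 THP-1 cells (1.5 × 10^6/well) differentiated with PMA (20 nM) for 2 days, then 24 h in fresh RPMI 1640; nonadherent cells removed. Treated with indicated compound concentrations for 12 h, washed with PBS, and mRNA measured by qRT-PCR. Expressed as fold change versus untreated control, poly I:C (5 μg/mL) as reference. Mean ± SD of three independent experiments.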

HeLa [7] = assay: Antiproliferative activity against human HeLa cells after 48 hrs by WST1 assay; assay type: functional, cell-based
In short: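 Cells seeded at 5 × 10^3/well and left 24 h, then given a concentration series for 24, 48 or 72 h. WST-1 reagent added and incubated at 37 °C for 30 min–2 h until color change; absorbance 450 nm. Growth inhibition = (1 − [sample − background]/[control − background]) × 100. IC50 mean ± SD, three cell preparations.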

T1 sequence (Q9NR96 whole entry, looked up, one chain of several): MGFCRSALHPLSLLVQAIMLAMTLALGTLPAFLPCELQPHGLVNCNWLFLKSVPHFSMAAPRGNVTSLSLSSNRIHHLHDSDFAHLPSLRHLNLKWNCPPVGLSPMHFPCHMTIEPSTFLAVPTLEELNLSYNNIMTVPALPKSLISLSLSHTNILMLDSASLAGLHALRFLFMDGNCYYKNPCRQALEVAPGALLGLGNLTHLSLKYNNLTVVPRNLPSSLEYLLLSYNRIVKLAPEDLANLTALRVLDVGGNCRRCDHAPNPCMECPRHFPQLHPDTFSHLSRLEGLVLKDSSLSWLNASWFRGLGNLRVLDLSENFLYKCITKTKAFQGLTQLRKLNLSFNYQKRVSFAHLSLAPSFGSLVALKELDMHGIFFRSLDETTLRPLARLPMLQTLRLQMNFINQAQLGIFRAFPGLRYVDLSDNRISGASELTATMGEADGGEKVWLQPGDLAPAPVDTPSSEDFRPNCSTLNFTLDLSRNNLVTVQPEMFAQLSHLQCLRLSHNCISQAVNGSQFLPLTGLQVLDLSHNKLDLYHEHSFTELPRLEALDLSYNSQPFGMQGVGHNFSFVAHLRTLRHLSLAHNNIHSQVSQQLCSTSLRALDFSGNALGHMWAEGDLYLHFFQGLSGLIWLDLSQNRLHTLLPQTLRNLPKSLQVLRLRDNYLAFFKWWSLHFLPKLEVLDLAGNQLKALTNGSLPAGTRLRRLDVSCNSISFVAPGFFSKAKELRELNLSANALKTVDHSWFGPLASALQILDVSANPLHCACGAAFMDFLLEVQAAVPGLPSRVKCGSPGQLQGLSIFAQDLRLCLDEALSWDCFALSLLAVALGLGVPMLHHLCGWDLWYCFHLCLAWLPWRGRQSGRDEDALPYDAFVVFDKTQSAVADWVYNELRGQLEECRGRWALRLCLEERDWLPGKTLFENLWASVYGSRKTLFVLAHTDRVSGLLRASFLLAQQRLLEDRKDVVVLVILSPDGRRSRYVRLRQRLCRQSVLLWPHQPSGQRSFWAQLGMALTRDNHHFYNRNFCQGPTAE
T1 sequence (Q9NR97 whole entry, looked up, one chain of several): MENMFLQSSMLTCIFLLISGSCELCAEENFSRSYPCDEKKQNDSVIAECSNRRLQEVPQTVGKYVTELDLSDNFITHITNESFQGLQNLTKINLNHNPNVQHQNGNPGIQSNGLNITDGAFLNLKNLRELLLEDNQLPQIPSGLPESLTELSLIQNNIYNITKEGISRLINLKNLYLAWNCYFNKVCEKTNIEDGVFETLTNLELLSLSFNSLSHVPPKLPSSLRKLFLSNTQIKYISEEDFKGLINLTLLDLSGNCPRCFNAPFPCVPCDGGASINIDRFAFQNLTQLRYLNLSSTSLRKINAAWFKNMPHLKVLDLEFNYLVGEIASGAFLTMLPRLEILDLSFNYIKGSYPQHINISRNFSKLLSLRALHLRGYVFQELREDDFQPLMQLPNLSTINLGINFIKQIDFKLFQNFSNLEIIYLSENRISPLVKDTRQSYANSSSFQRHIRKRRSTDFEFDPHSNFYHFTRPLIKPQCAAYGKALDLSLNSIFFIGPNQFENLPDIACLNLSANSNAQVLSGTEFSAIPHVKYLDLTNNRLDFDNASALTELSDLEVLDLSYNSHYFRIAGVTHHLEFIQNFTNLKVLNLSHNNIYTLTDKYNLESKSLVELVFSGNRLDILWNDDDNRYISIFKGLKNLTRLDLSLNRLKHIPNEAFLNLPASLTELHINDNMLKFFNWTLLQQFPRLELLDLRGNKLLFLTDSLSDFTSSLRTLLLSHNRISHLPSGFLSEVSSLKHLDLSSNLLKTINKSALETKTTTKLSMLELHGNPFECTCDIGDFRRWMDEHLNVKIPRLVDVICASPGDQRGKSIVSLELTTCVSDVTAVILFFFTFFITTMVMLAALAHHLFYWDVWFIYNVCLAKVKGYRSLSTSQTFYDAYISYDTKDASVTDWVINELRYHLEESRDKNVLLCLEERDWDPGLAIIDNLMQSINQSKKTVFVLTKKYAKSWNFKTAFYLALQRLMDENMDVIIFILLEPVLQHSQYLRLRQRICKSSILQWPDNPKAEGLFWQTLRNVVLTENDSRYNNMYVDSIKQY
Toll-like receptor 2, sequence (O60603 whole entry): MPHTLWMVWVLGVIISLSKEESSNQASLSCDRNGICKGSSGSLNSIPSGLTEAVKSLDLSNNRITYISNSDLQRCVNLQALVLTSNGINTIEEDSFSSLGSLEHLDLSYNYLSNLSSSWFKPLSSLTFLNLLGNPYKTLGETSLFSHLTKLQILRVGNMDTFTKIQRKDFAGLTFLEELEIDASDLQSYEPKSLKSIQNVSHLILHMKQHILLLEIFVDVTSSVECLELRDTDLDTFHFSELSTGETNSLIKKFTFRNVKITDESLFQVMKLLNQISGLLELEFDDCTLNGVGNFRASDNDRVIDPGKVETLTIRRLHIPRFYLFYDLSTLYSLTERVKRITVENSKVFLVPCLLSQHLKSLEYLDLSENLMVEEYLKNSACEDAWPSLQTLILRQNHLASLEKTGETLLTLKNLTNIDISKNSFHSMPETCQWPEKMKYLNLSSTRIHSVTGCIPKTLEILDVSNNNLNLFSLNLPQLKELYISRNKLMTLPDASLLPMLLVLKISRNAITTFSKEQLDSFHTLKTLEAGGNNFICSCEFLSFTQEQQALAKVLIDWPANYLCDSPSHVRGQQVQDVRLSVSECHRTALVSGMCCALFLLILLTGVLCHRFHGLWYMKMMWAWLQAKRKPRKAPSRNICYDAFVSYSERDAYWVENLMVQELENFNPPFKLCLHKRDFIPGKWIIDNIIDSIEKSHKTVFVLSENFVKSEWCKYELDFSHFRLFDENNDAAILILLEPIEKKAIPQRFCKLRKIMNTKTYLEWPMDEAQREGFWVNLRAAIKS

In the case of O=[N+]([O-])c1ccc(COc2cc3c(cc2OCc2ccc([N+](=O)[O-])cc2)OC2(C=C3)CCOCC2)cc1, the Activity (HeLa [1]) is reported as 17%, the Activity [2] is reported as “Dose-dependent effect” and the Activity (HeLa [3]) is reported as 35%. For the same compound, the EC50 (Toll-like receptor 2) was over 100 µM, the Activity (HeLa [4]) was 40% and the EC50 (Toll-like receptor 3) was 4.8 µM. The Activity (HeLa [5]) was 20%, the Activity [6] was “Dose-dependent effect” and the Activity (HeLa [7]) was “Dose-dependent effect”. It also gave an IC50 (HeLa [7]) of 15.8 µM.
